pIC50: −log10 of the molar value. Calls of active or inactive are those of the source. The calls are words filed in the database; no cut-off is given here.
Columns and labels:
RPMI-8226 = assay: Antiproliferative activity against human RPMI-8226 cells after 48 hrs by celltiter-glo luminescence assay; assay type: functional, cell-based; conditions: RPMI-8226, 48 h
[1] = Effect on PRKRIR expression in human HCT-116 cells at 15 uM measured after 6 hrs by LC-MS/MS analysis relative to control; assay type: functional
Method in brief: (§1)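 HCT116 cells treated 6 h with DMSO, 15 μM or 30 μM compound, then pelleted. Peptides (1 μg) separated on a 25 cm C18 nano-column with a 136 min gradient and analysed by label-free LC-MS/MS on an Orbitrap Eclipse. Searched against the UniProt human database and quantified from normalized abundance. Two independent biological replicates per group; log2 fold change versus DMSO, p < 0.05.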

[2] = Effect on ZFAND1 expression in human HCT-116 cells at 30 uM measured after 6 hrs by LC-MS/MS analysis relative to control; assay type: functional; method in brief: as §1
[3] = Effect on BRIX1 expression in human HCT-116 cells at 30 uM measured after 6 hrs by LC-MS/MS analysis relative to control; assay type: functional; method in brief: as §1
[4] = Effect on PRKRIR expression in human HCT-116 cells at 30 uM measured after 6 hrs by LC-MS/MS analysis relative to control; assay type: functional; method in brief: as §1
[5] = Effect on KEAP1 expression in human HCT-116 cells at 15 uM measured after 6 hrs by LC-MS/MS analysis relative to control; assay type: functional; method in brief: as §1
[6] = Effect on BRCC3 expression in human HCT-116 cells at 30 uM measured after 6 hrs by LC-MS/MS analysis relative to control; assay type: functional; method in brief: as §1
HCT-116 [7] = assay: Antiproliferative activity against CB-5083-resistant human HCT-116 cells after 48 hrs by celltiter-glo luminescence assay; assay type: functional, cell-based
Method in brief: (§2)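 CellTiter-Glo viability in HCT116 lines carrying resistance mutations in p97 (CB-5083-resistant: D649A/T688A; NMS-873-resistant: A530T). Cells seeded at 750 or 3000/well within the linear range of a per-line standard curve, in DMEM with 5% FBS. Treated 24 h after seeding with eight three-fold dilutions for 48 h. IC50 from percent growth versus DMSO control; mean ± SEM of four replicate experiments.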

[8] = Effect on ZFAND1 expression in human HCT-116 cells at 15 uM measured after 6 hrs by LC-MS/MS analysis relative to control; assay type: functional; method in brief: as §1
[9] = target: T1, Transitional endoplasmic reticulum ATPase (Homo sapiens, UniProt P55072); assay: Inhibition of His6-tagged p97 (unknown origin) expressed in Escherichia coli BL21 (DE3) assessed as reduction in ATPase activity measured after 60 mins by biomol green reagent based assay
Method in brief: (§3)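 His6-p97 expressed in E. coli BL21(DE3), purified by Ni-NTA and gel filtration (500–600 kDa fractions, ≥95% pure). Phosphate read by Biomol Green at 635 nm. Eight-dose titrations; IC50 from six replicates. Thiol tests added DTT or cysteine during preincubation.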
Target sequence in this assay (P55072 whole entry): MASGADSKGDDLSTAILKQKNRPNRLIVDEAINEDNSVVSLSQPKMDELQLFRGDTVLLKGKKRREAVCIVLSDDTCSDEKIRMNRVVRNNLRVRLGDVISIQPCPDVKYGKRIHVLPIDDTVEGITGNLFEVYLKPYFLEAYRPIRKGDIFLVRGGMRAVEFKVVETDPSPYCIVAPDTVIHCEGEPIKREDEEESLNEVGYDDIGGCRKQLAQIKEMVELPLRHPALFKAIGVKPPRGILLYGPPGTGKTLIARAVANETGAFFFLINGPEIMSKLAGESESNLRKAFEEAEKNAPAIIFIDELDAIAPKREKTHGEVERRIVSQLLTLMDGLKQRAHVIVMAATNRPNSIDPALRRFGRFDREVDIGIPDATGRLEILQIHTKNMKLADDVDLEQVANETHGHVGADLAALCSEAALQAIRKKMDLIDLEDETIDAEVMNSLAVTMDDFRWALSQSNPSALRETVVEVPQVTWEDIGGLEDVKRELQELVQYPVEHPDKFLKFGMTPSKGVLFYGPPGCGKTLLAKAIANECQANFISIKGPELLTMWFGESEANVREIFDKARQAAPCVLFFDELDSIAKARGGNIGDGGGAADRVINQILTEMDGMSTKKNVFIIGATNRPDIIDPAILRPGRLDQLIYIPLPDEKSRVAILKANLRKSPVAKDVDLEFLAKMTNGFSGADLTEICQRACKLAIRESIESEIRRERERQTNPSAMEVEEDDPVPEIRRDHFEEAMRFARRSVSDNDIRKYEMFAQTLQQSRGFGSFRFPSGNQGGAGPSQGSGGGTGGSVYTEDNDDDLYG

[10] = Effect on KNTC1 expression in human HCT-116 cells at 30 uM measured after 6 hrs by LC-MS/MS analysis relative to control; assay type: functional; method in brief: as §1
[11] = target: T1, Transitional endoplasmic reticulum ATPase; assay: Inhibition of His6-tagged p97 (unknown origin) expressed in Escherichia coli BL21 (DE3) assessed as reduction in ATPase activity measured after 60 mins in presence of cysteine by biomol green reagent based assay; method in brief: as §3
Target sequence in this assay (P55072 2-806 limits assumed): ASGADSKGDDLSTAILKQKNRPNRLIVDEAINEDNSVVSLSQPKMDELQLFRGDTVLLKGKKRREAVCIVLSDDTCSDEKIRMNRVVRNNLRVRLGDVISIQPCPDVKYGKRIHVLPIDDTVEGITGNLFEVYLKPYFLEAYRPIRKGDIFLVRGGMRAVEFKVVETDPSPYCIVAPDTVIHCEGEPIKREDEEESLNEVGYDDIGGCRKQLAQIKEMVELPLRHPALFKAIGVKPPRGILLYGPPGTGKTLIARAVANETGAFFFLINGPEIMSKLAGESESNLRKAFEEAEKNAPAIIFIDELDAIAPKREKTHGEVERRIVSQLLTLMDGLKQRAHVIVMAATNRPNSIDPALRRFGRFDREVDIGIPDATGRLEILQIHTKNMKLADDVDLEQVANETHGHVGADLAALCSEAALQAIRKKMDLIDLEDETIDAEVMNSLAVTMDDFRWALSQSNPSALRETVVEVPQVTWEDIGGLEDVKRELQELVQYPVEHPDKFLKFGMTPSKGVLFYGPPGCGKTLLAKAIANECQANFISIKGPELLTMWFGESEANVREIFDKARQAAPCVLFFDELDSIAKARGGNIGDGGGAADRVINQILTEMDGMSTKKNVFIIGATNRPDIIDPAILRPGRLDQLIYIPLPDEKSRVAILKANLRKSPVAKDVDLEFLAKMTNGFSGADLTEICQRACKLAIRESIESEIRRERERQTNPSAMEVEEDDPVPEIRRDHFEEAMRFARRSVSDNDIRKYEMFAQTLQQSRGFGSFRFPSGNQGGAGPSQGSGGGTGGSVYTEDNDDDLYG

[12] = Effect on EPPK1 expression in human HCT-116 cells at 30 uM measured after 6 hrs by LC-MS/MS analysis relative to control; assay type: functional; method in brief: as §1
[13] = Selectivity ratio of IC50 for inhibition of proteasomal turnover of p97-independent ODD-luciferase reporter substrate in human HeLa cells to IC50 for inhibition of p97 in human HeLa cells assessed as reduction in proteasomal turnover of p97-dependent reporter substrate UbG76V-GFP
Method in brief: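 HeLa cells stably carrying both UbG76V-GFP and ODD-Luc, in DMEM with 2.5% FBS, received 4 μM MG132 for 60 min at 37°C. After PBS washes they got cycloheximide plus compound for 120 min at 37°C. GFP was read by confocal imaging, then luminescence after D-luciferin (10 min, r.t.). IC50s for each reporter came from quadruplicates.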

[14] = Effect on GOLGA3 expression in human HCT-116 cells at 15 uM measured after 6 hrs by LC-MS/MS analysis relative to control; assay type: functional; method in brief: as §1
[15] = Effect on CDK2AP1 expression in human HCT-116 cells at 15 uM measured after 6 hrs by LC-MS/MS analysis relative to control; assay type: functional; method in brief: as §1
[16] = Effect on GOLGA3 expression in human HCT-116 cells at 30 uM measured after 6 hrs by LC-MS/MS analysis relative to control; assay type: functional; method in brief: as §1
[17] = Effect on KEAP1 expression in human HCT-116 cells at 30 uM measured after 6 hrs by LC-MS/MS analysis relative to control; assay type: functional; method in brief: as §1
[18] = Inhibition of yeast Cdc48 assessed as reduction in ATPase activity measured after 60 mins by biomol green reagent based assay; parameters: species or system Saccharomyces cerevisiae
Method in brief: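 Incubation ran 60 min at room temperature and was stopped with Biomol Green. Phosphate was read as absorbance at 635 nm. IC50 came from an eight-dose titration, six replicates.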

[19] = Inhibition of proteasomal turnover of p97-independent ODD-luciferase reporter substrate in human HeLa cells incubated for 120 mins by luciferase reporter gene assay; assay type: functional, cell-based; conditions: 2 h
Method in brief: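 HeLa cells co-expressing UbG76V-GFP and ODD-Luc were seeded at 5000/well in clear DMEM with 2.5% FBS. They were pretreated with 4 μM MG132 for 60 min at 37 °C, washed with PBS, then given cycloheximide plus compound for 120 min at 37 °C and washed. GFP was read by high-content confocal imaging, then luminescence after 10 min with D-luciferin at r.t. IC50 was fitted from quadruplicates.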

[20] = Effect on BRCC3 expression in human HCT-116 cells at 15 uM measured after 6 hrs by LC-MS/MS analysis relative to control; assay type: functional; method in brief: as §1
[21] = Effect on KNTC1 expression in human HCT-116 cells at 15 uM measured after 6 hrs by LC-MS/MS analysis relative to control; assay type: functional; method in brief: as §1
[22] = target: T1, Transitional endoplasmic reticulum ATPase; assay: Irreversible inhibition of p97 in human HeLa cells assessed as reduction in p97-dependent reporter substrate UbG76V-GFP degradation preincubated followed by washout and measured after 17 hrs by luciferase reporter gene assay; assay type: cell-based; conditions: in the assay text read “GFP fluorescence assay” for “luciferase reporter gene assay”
Method in brief: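 HeLa cells expressing UbG76V-GFP/ODD-Luc, 5000 cells/well in DMEM with 2.5% FBS. Pretreated with 4 μM MG132 for 60 min at 37 °C, PBS-washed, then given cycloheximide plus compound for 120 min. After washout, GFP decay followed in cycloheximide for an additional 17 h. GFP read by high-content imaging; luciferase read with D-luciferin; quadruplicates.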
Target sequence in this assay (P55072 2-806 limits assumed): as above

[23] = target: Transitional endoplasmic reticulum ATPase (Homo sapiens, UniProt P55072, C522A); assay: Inhibition of His6-tagged p97 C522A mutant (unknown origin) expressed in Escherichia coli BL21 (DE3) assessed as reduction in ATPase activity measured after 60 mins by biomol green reagent based assay; method in brief: as §3
HCT-116 [24] = assay: Antiproliferative activity against NMS-873-resistant human HCT-116 cells after 48 hrs by celltiter-glo luminescence assay; assay type: functional, cell-based; method in brief: as §2

Transitional endoplasmic reticulum ATPase (Homo sapiens, UniProt P55072, C522A), sequence (P55072 2-806 C522A limits assumed): as the sequence (P55072 2-806 limits assumed) above, with C521A counted along it

## C=CC(=O)Nc1ncnc2c1c(-c1ccccc1)nn2C(C)(C)C
RPMI-8226
  pIC50: 5.47
[1]
  log2FC: 0.69
[2]
  log2FC: 0.42
[3]
  log2FC: 0.7
[4]
  log2FC: 0.68
[5]
  log2FC: -0.46
[6]
  log2FC: 0.83
HCT-116 [7]
  Activity: Active
[8]
  log2FC: 0.49
[9]
  pIC50: 6.22
[10]
  log2FC: -0.87
[11]
  inhibition: Active
[12]
  log2FC: 0.64
[13]
  Selectivity ratio: 20
[14]
  log2FC: -0.36
[15]
  log2FC: -0.48
[16]
  log2FC: -0.7
[17]
  log2FC: -1.03
[18]
  pIC50: 3.42
[19]
  pIC50: 4.46
[20]
  log2FC: 0.94
[21]
  log2FC: -0.43
[22]
  inhibition: Active
[23]
  pIC50: 3.96
HCT-116 [24]
  Activity: Active

— ChEMBL document CHEMBL4732155 (Eur J Med Chem, 2021)
